17 compounds from PubChem BioAssay AID540324 (Johns Hopkins Ion Channel Center, 2011) can be followed below.

The structures appear in SMILES notation. The source made the active and inactive calls.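 Rule for the calls: active = maximum inhibition above 30% at any tested concentration, with a dose response curve fitted; inactive = no inhibition at any dose or no dose response curve.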

The nature of the assay: thallium flux inhibition in parental HEK293 cells, SAR follow-up, counter-screen for KCNK9 inhibitor project, cell-based, FluxOR thallium flux, concentration-response, set 2 (AID 540324). The note with it: FluxOR fluorescence ratio; series mostly up to 30 µM. Put shortly:
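Assay system: parental HEK293 cells. Probe or stimulus: K+/Tl+ sulfate stimulus, 5x stock. Compound dosing: 10 concentrations. Times: dye loading 90 min at room temperature in dark, compound exposure 20 min. Technique: FluxOR thallium-flux fluorescence. Repeats: at least two replicates per compound.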
For orientation: The purpose of a counterscreen is to sort out artefacts and off-target activity.
In the case of `Cc1cccc(C(=O)Nc2cccc(NC(=O)c3ccccc3C)c2)c1`, the result was inactive.

For `CCOc1ccccc1NC(=O)c1cccc(NC(=O)c2ccc(OC)cc2)c1`, the outcome was inactive.

Consider `CC(C1CC2CCC1C2)n1c(-c2ccc(Cl)cc2)n[nH]c1=S` (configuration not stated), for which the result was inactive.

As to `CCOc1ccccc1C(=O)Nc1cccc(NC(=O)c2ccccc2C(F)(F)F)c1`, the outcome was inactive.

Turning to `O=C(Nc1ccccc1Cl)c1cccc(NC(=O)C2CCCC2)c1`, the result was inactive.

Regarding `COc1ccccc1C(=O)Nc1cccc(NC(=O)c2ccccc2OC(F)(F)F)c1`, the result was inactive.

`CCOc1ccccc1NC(=O)c1cccc(NC(=O)CC2CCCC2)c1`: the outcome was inactive.

Consider `COc1ccccc1C(=O)Nc1cccc(NC(=O)c2cccc(C)c2)c1`, for which the result was inactive.

As to `CCOc1ccccc1NC(=O)c1cccc(NC(=O)c2cccc(C(F)(F)F)c2)c1`, the result was inactive.

Regarding `Cc1cccc(C(=O)Nc2cccc(NC(=O)c3cccc(Cl)c3)c2)c1`, the outcome was inactive.

`COc1ccc(-c2n[nH]c(=S)n2C(C)C2CC3CCC2C3)cc1` (configuration not stated): the outcome was inactive.

Turning to `Cc1cccc(C(=O)Nc2cccc(NC(=O)c3ccccc3C(F)(F)F)c2)c1`, the result was inactive.

On to `CC(c1ccco1)n1c(-c2ccoc2)n[nH]c1=S` (configuration not stated), for which the outcome was inactive.

With `CC(C1CC2CCC1C2)n1c(-c2ccccc2Cl)n[nH]c1=S` (configuration not stated), the result was inactive.

For `Cc1cccc(C(=O)Nc2cccc(NC(=O)c3cccs3)c2)c1`, the result was inactive.

Consider `CC(C1CC2CCC1C2)n1c(-c2cccc(Cl)c2)n[nH]c1=S` (configuration not stated), for which the result was inactive.

Consider `CN(C)c1ccc(C(=O)Nc2cccc(NC(=O)c3ccccc3)c2)cc1`, for which the result was inactive.
